In PMC7226283 (Cancer Science, 2020):
Peptide text beside a SMILES is read from it. * marks the point of attachment. Cbz = O=C(OCc1ccccc1)*

Experiments:
KRASm/TP53‐ HCT116 cells = test: MTS cell viability assay, KRASm/TP53‐ HCT116; type: cell-based; conditions: for recovery of the efficacy of L‐OHP on KRASm/TP53‐ HCT116 cells / cell growth rate of KRASm/TP53‐ HCT116 cells: Figure S2, Bay11‐7082 5 μM, TPCA1 20 μM, 72 hours; for recovery of the efficacy of L‐OHP on KRASm/TP53‐ HCT116 cells: MG132 0.5 μM with L‐OHP 4 μM; for cell growth rate of KRASm/TP53‐ HCT116 cells: MG132 0.5 μM; for IC50: read-out: IC50 on KRASm/TP53‐ HCT116 cells, MTS assay, 72 hours post-treatment, n = 3
In short: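 HCT116 KRASm/TP53- cells were grown in RPMI1640 with 10% FBS and 1% penicillin/streptomycin at 37°C, 5% CO2, and plated at 4 × 10^5 per well. After 24 h, Bay11-7082 (0, 5 μM), TPCA1 (0, 20 μM) or MG132 (0, 0.5 μM), all in DMSO, were added with L-OHP (0 or 4 μM). Viability was read by MTS after 72 h.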

KRASm/TP53w HCT116 cells = test: MTS cell viability assay, KRASm/TP53w HCT116; type: cell-based; conditions: read-out: IC50 on KRASm/TP53w HCT116 cells, 72 hours post-treatment, n = 3
In short: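 ATCC parental HCT116 (KRAS mutant/TP53 wild-type) grown in RPMI1640 with 10% FBS and 1% penicillin/streptomycin at 37°C, 5% CO2. Seeded at 4 × 10^5 cells/well; test compound in DMSO added after 24 h at six levels (0–10 μM or 0–25 μM series). Viability by MTS tetrazolium read-out after 72 h. IC50 reported as mean ± SD, n = 3.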

Safety = type: in vivo, mice
In short: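 Female BALB/c nude mice (6 weeks old, 7-8 per group) received s.c. KRASm/TP53w HCT116 cells (4 × 10^6) and were grouped by stratified randomization on tumor volume on day 9 after implant (day 0). L-OHP was given i.p. on days 0, 3, 7, 10, 14 and 17; controls got saline 10 mL/kg. Body weight was taken on days 0, 7, 14 and 21, with hematology and biochemistry on day 21 blood. Mean ± SD; Student's t test.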

[1] = system: NF‐κB activity in KRASm/TP53w HCT116 cells; test: NF‐κB activity luciferase assay, KRASm/TP53w HCT116; type: cell-based; conditions: 3 hours treatment
In short: (§1)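 Reporter assay: cells seeded at 5 × 10^4/well. After 1 day, shifted to RPMI1640 with 1% FBS for 24 h. Cotransfected by lipofection with NF‑κB‑RE luc2P luciferase plasmid plus CMV‑β‑galactosidase plasmid. 3 h later, test compound added at various concentrations in 1% FBS medium for 3 h. Cells lysed; activity expressed as luciferase/β‑galactosidase.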

proteasome = test: Proteasome activity in vitro
[2] = system: NF‐κB activity in KRASm/TP53‐ HCT116 cells; test: NF‐κB activity luciferase assay, KRASm/TP53‐ HCT116; type: cell-based; conditions: 3 hours treatment
In short: as §1

[3] = day 21, L‐OHP 8 mg/kg i.p. twice a week for 3 weeks
[4] = day 21, monotherapies compared to the control group, combination compared to L‐OHP monotherapy

Molecule | recovery of the efficacy of L‐OHP on KRASm/TP53‐ HCT116 cells (KRASm/TP53‐ HCT116 cells) | cell growth rate of KRASm/TP53‐ HCT116 cells (KRASm/TP53‐ HCT116 cells) | IC50 (KRASm/TP53w HCT116 cells) [µM] | IC50 (KRASm/TP53‐ HCT116 cells) [µM] | other results
Cc1ccc(S(=O)(=O)/C=C/C#N)cc1 [Bay11‐7082] | did not recover the efficacy of L‐OHP | suppressed cell growth rates | – | – | –
O=C1[O][Pt]2([NH][C@@H]3CCCC[C@H]3[NH]2)[O]C1=O [L‐OHP, oxaliplatin] | – | – | 1.7 | 4.8 | hemoglobin compared to the control group (Safety; [3]): significantly decreased; platelet count compared to the control group (Safety; [3]): significantly decreased; white blood cell count compared to the control group (Safety; [3]): significantly decreased; ALT level (Safety; [4]): elevated; AST level (Safety; [4]): elevated
CC(C)C[C@@H](C=O)NC(=O)[C@H](CC(C)C)NC(=O)[C@H](CC(C)C)NC(=O)OCc1ccccc1 [MG132] (Cbz-Leu-Leu-Leu-aldehyde) | – | suppressed cell growth rates | – | – | –
NC(=O)Nc1sc(-c2ccc(F)cc2)cc1C(N)=O [TPCA1] | did not recover the efficacy of L‐OHP | suppressed cell growth rates | – | – | –
curcumin | – | – | 20 | 17.4 | NF‐κB activity (luciferase/β‐galactosidase) [1]: suppressed NF‐κB activity in a dose‐dependent manner; proteasome activity in vitro (proteasome): suppresses proteasome activity; NF‐κB activity (luciferase/β‐galactosidase) [2]: suppressed NF‐κB activity in a dose‐dependent manner
